In ChEMBL document CHEMBL1154792, “chi-Conopeptide pharmacophore development: toward a novel class of norepinephrine transporter inhibitor (Xen2174) for pain” (J Med Chem, 2009):
Calls of active or inactive are those of the source. No cut-off for these calls is given here.

Target: Sodium-dependent noradrenaline transporter (Homo sapiens, UniProt P23975)
Assay: Displacement of [3H]nisoxetine from human NET expressed in COS7 cells
Format: cell-based
Details: COS-7
Method in brief: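 Membranes from COS-7 cells transfected with human NET were incubated with [3H]nisoxetine (4.3 nM) with or without peptide (1 nM to 100 μM, triplicate) for 1 h at RT. Filter-retained radioactivity was counted by liquid scintillation, and values are given as pIC50. Data are means of 2–5 experiments in triplicate; peptide concentration was set by calibrated HPLC at 214 nm.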

Sequence of Sodium-dependent noradrenaline transporter (P23975 whole entry): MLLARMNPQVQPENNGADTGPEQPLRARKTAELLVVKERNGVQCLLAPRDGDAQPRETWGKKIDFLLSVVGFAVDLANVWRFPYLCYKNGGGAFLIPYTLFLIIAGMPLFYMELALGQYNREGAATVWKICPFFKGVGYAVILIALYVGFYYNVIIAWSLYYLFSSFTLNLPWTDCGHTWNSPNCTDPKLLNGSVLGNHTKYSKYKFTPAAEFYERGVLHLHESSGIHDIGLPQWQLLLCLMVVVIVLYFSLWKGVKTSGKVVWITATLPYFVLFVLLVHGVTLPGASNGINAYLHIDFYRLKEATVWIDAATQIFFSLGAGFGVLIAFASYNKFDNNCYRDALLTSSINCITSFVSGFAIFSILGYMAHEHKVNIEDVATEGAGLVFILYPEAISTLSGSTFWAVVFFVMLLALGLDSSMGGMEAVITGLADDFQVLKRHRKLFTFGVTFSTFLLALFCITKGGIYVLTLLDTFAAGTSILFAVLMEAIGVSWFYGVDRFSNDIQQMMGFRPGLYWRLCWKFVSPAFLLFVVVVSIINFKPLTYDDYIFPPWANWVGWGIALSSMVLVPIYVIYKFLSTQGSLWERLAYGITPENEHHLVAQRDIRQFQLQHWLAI

`CC(C)C[C@@H]1NC(=O)[C@H](CCCCN)NC(=O)[C@H](Cc2ccc(O)cc2)NC(=O)CNC(=O)C[C@@H]2CSSC[C@H](CC(=O)N[C@@H](Cc3cnc[nH]3)C(=O)N3CC[C@H](O)[C@H]3C(=O)N[C@H](CC(=O)O)CSSC[C@H](NC(=O)[C@@H](NC(=O)CNC(=O)[C@@H]3CCC(=O)N3)C(C)C)CC(=O)N2)NC1=O` was tested, and the Activity was “inactive”.
